SMARCA2 activ: increases SMARCA2 function in MMTV reporter cells; MG213 cells, MMTV-luciferase reporter, dexamethasone, overnight; activation, % at 9.1 µM; 370,000 tested, 1% active; in the data active means activation above about 7.8%;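 further: 0% = vehicle wells and 100% = reference activator wells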
H9c2 TAG inh: triacylglycerol accumulation inhibition; 230,000 tested, 0.66% active; AID 651582; H9c2 cells, Nile Red lipid (TAG) fluorescence; cells loaded with 200 µM oleic acid; inhibition, % at 12.5 µM;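 active means pattern-corrected inhibition of lipid staining of at least 50% with the nuclear-stain viability signal not falling by more than 50%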;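 further: 0% = DMSO wells and 100% = triacsin C control wells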
AHR activator: activators of human aryl hydrocarbon receptor. 320,000 tested, 2.5% active. P35869. activation, % at 5 µM. AHR-responsive luciferase reporter cells, luminescence; in the data active means activation above about 47%;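 further: 0% = vehicle wells and 100% = reference agonist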
Target sequence (P35869 whole entry, looked up): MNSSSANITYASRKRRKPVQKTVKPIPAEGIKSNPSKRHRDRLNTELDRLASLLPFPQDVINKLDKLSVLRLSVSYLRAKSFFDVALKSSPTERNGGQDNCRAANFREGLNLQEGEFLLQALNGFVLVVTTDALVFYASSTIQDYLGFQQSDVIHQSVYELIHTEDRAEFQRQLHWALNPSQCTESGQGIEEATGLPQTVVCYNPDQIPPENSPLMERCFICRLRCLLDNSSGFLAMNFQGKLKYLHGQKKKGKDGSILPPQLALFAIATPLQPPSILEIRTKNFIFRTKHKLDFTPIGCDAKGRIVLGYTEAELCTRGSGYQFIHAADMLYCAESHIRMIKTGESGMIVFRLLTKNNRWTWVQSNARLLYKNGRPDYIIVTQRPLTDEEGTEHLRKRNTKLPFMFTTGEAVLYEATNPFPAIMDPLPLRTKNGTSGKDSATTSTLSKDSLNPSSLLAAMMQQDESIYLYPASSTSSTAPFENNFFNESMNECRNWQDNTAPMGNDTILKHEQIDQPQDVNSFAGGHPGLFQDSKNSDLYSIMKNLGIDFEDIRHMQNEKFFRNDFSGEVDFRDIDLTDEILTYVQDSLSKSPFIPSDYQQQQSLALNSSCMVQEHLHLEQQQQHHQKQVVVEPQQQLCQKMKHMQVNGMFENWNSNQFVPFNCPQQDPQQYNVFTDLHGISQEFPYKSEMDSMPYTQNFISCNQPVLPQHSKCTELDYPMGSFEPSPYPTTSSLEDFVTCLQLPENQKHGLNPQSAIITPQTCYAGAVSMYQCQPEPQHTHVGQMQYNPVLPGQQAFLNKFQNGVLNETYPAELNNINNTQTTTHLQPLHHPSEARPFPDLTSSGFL
Efflux pump mplx: blocks antifungal efflux pumps in multiplex yeast assay; 330,000 tested, 0.44% active; AID 485275; S. cerevisiae Candida pump triplex, Nile Red efflux; inhibition, % at 10 µM;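 active means plate passing quality check with inhibition over a set limit, or well fluorescence over plate mean plus 4 SD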;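 further: Nile Red retained in pooled yeast measured as flow cytometry median fluorescence; 0% = buffer negative control and 100% = Enniatin B positive control; higher means more Nile Red kept so more efflux inhibition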
TbMetRS inhib: Trypanosoma brucei MetRS inhibition; purified T. brucei MetRS, ATP depletion, Kinase-Glo luminescence; inhibition, % at 11.9 µM; 360,000 tested, 0.4% active; AID 624268;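 active means inhibition above a per-plate cutoff of the control wells' mean inhibition plus 3 SD, cut at about 5.5% in these data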;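 further: 0% = DMSO wells median and 100% = median of wells with control inhibitor compound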
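Material: parasite MetRS enzyme / Replication: singlicate, one well per compound / Signal: luminescence of leftover ATP / Schedule: 2 h aminoacylation at 25 °C after 15 min preincubation / Medium: HEPES-MgCl2-KCl buffer plus DTT, spermine, BSA, pyrophosphatase / Doses: 11.9 µM single point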
* hit, by the source's call; / = no result shown. An excerpt weighted towards active compounds, which were near 4.1% of everything screened.

SMILES | SMARCA2 activ | H9c2 TAG inh | AHR activator | Efflux pump mplx | TbMetRS inhib
O=C(CSc1ccc(-c2cccnc2)nn1)N1CCCc2ccccc21 | -1 | / | 48* | 0 | /
COCCN(CCOC)C(=O)[C@H](CCc1ccccc1)NC(=O)[C@H]1O[C@@H](n2cnc3c(N)ncnc32)[C@H](O)[C@@H]1O | 2 | / | / | / | /
COc1ccccc1CNC(=O)CSc1ccsc1[N+](=O)[O-] | 1 | / | 15 | 0 | 1
COc1ccccc1N/C=C(\C#N)c1nc2ccccc2[nH]1 | 1 | 15 | 70* | 0 | -1
Nc1ncnc(N)c1N=Nc1ccccc1 | 7 | 38 | / | 0 | 0
CSc1cccc(NC(=O)/C=C/c2cccc(Cl)c2)c1 | 2 | / | -6 | 0 | 0
Cc1nc2nc(SCC(=O)c3cccc([N+](=O)[O-])c3)[nH]c2cc1Br | -1 | / | 57* | 0 | 1
COc1ccccc1CCn1cnc(-c2cccc(Cl)c2)c1CC(C)C | -8 | / | / | / | /
N#Cc1c(N)[nH]c(C(=O)c2ccccc2)c1-c1ccc(Br)cc1 | -2 | / | / | / | /
COC(=O)[C@]12C[C@H](CC(=O)N3CCSCC3)C(=O)N(Cc3ccc(Cl)cc3Cl)C1=C[C@H](C1CCCC1)O[C@@H]2C | -2 | / | / | / | /
Cc1ccc2cc(C)c(SCC(=O)NCc3ccco3)nc2c1 | -4 | -1 | 7 | 0 | 1
CCOC(=O)[C@@]12CCCC=C1N(CCc1ccc(Cl)cc1)C(=O)[C@H]2CC(=O)N1CCSCC1 | -2 | / | / | / | /
C=CCN1C(=O)[C@@H](CC(=O)N2CCC(c3ccccc3)CC2)[C@]2(C(=O)OCC)CCCCC/C=C/12 | -3 | / | / | / | /
Cc1ccc(NCC(=O)N/N=C\c2ccc[nH]2)cc1 | -3 | 1 | 62* | 0 | 0
COc1cc(CC(NC(C)=O)C(=O)NC2CCN(c3c4c(nc5ncnn35)CCC4)CC2)cc(OC)c1 (stereo unspecified) | / | / | 0 | 0 | /
COC1OC(COCc2ccccc2)C2OC(C)(C)OC2C1O (stereo unspecified) | 1 | / | / | / | /
Cn1nnnc1Sc1ncnc2scc(-c3ccc(Br)cc3)c12 | -5 | 58* | 12 | 0 | 0
CC(NC(=O)Nc1ccccc1Cl)c1ccc2c(c1)OCO2 (stereo unspecified) | -1 | -55 | 42 | 0 | 0
C/C(O)=C(\N=Nc1cc(C)ccc1O)C(N)=O | -6 | / | 52* | 0 | 0
Cc1ccccc1N=Nc1c(O)[nH]c2ccccc12 | 3 | 0 | 48* | 0 | 0
COc1cc(CNCCc2ccc(S(N)(=O)=O)cc2)ccc1OCC(=O)NC(C)(C)C | -3 | -8 | 49* | 0 | -1
C#CC1c2ccccc2CCN1CC=C (stereo unspecified) | -1 | / | / | / | /
COC(=O)CSCc1nc2ccccc2[nH]c1=O | -2 | 7 | 64* | 0 | -1
C=CCc1c(C)nc(C)nc1N/N=C/c1ccc(N(C)C)cc1 | -1 | / | 79* | 0 | -1
Nc1nc(Cl)cc(NCCc2ccc(O)cc2)n1 | 2 | / | 2 | 0 | 0
SMILES | SMARCA2 activ | H9c2 TAG inh | AHR activator | Efflux pump mplx | TbMetRS inhib
COC(=O)[C@]12C[C@H](CC(=O)NCCc3ccccc3OC)C(=O)N(CCc3ccc(OC)c(OC)c3)C1=C[C@H](C(C)C)O[C@@H]2C1CC1 | -3 | / | / | / | /
CC(C)(C)c1ccc(S(=O)(=O)NCC(=O)N2CCN(c3ncccn3)CC2)cc1 | 5 | / | / | / | /
O=C(CCN1C(=O)c2cccc3cccc(c23)C1=O)Nc1ccccc1 | 7.9* | -18 | 28 | 0 | 0
COC(=O)C1=C(C)N(C)C(=NCC2CC2)NC1c1ccc(Cl)cc1 (stereo unspecified) | 4 | / | / | / | /
Oc1ccc(/C=N/Nc2ccc3ccccc3c2)c(O)c1 | 4 | 4 | 61* | 0 | 0
C[C@@H]1CN([C@H](C)CO)C(=O)c2cc(Br)cnc2O[C@H]1CN(C)C(=O)c1ccc(F)cc1 | -2 | / | / | / | /
CC(=O)c1cc2c(cc1NC(=O)C1CN(C(C)=O)c3ccccc3O1)OCO2 (stereo unspecified) | -2 | 2 | 53* | 0 | 0
C=CCN(CC=C)C(=O)c1ccccc1NC(=O)c1ccccc1C | 2 | -7 | 56* | 0 | -1
COc1ccc(F)cc1C(=O)C1CCCN(Cc2cccn2-c2cccnc2)C1 (stereo unspecified) | -3 | -3 | 52* | 0 | 0
CCC1(C)NC(=O)N(CC(=O)N2CCC(Cc3ccccc3)CC2)C1=O (stereo unspecified) | 1 | -1 | -1 | 0 | 0
Cc1ccsc1C(=O)NCCc1nnc2ccccn12 | 7.8* | / | 4 | 0 | 0
COc1ccc(S[C@]2(C(=O)N(C)C)CC(=O)N(c3ccc(Cl)cc3)[C@@H]2c2ccc(OC)cc2)cc1 | -2 | / | / | / | /
